# What was measured:
# [1] = In vivo antimalarial activity against Plasmodium berghei in mice (Mus musculus) after 6 days; assay type: functional; conditions: 144 h
# Procedure, shortened: (§1)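 Male or female CD-1 mice (4-5 weeks, 20-25 g) infected ip on day 0 with 5 × 10⁴ P. berghei KBG-173 parasitized erythrocytes. Oral doses in 0.5% hydroxyethylcellulose/0.1% Tween-80, given bid 6 h apart on days 3, 4 and 5, computed as free base. Giemsa-stained tail-blood smears on day 6 give % infected RBC. ED90 is the dose reducing parasitemia to 10% of untreated infected controls.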
# Mus musculus [2] = species: Mus musculus; assay: Dose needed to increase the 100% survival of treated animals (mouse), to twice the number of days; assay type: ADME, organism-based; conditions: in vivo
# Mus musculus [3] = species: Mus musculus; assay: Dose required for 100%, 31 day survival of Plasmodium berghei inoculated mice (Mus musculus).; assay type: ADME, organism-based; conditions: in vivo, 744 h
# Procedure, shortened: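 Same mouse P. berghei KBG-173 model, with ip infection on day 0 and oral bid treatment on days 3, 4 and 5. The experiment runs 31 days. The complete survival dose is the dose at which all animals are alive on day 31.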
# Plasmodium falciparum [4] = assay: In vitro antimalarial activity against Plasmodium falciparum K1; assay type: functional
# Procedure, shortened: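 K1 parasites synchronized with 5% sorbitol. Drugs in methanol or DMSO, 2-fold serially diluted. Cultures at 2% hematocrit and 0.5% parasitemia (>95% rings) in 10% human serum under 5% O₂/5% CO₂/90% N₂ at 37.5 °C for 24-30 h. Romanowsky-stained thick films scored. MIC is the lowest concentration preventing >90% maturation to normal schizonts.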
# Plasmodium falciparum [5] = assay: In vitro antimalarial activity against Plasmodium falciparum W2; assay type: functional, organism-based
# Procedure, shortened: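 Chloroquine-, quinine-, sulfadoxine- and pyrimethamine-resistant Indochina W-2 clone tested in a semiautomated microdilution assay. Graded drug concentrations incubated 66 h in medium with physiological folic acid. Read-out is inhibition of radiolabeled hypoxanthine incorporation.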
# Mus musculus [6] = species: Mus musculus; assay: Dose required by the animals(mouse) to survive after 31 days; assay type: ADME, organism-based; conditions: in vivo, 744 h
# Procedure, shortened: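 P. berghei KBG-173 in male or female CD-1 mice (4-5 weeks, 20-25 g), infected ip on day 0 with 5 × 10⁴ parasitized erythrocytes. Oral doses in 0.5% hydroxyethylcellulose/0.1% Tween-80 (10 mL/kg, free base), bid 6 h apart on days 3-5. Experiment run 31 days; complete survival dose = dose at which all animals survive to day 31.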
# Mus musculus [7] = assay: Compound was tested in vivo for antimalarial activity against Plasmodium berghei in mice (Mus musculus) after 6 days of administration (ED90 is the dose necessary to reduce the percentage of infected cells to 10% of the level found in the infected untreated controls); assay type: functional; conditions: 144 h; procedure, shortened: as §1
IC90 (Plasmodium falciparum [4]) [ng/mL],IC50 (Plasmodium falciparum [5]) [ng/mL],Structure (SMILES),ED90 [1] [mg/kg],ED (Mus musculus [2]) [mg/kg],Dose (Mus musculus [3]) [mg/kg],also measured
,,CC(C)/N=C(N)/N=C(\N)NOCCCOc1cccc2ccccc12.Cl,> 256,185,495,
,,CC(C)/N=C(N)/N=C(\N)NOCCCSc1ccc(F)cc1.Cl,70,109,183,
,,Cc1ccc(SCCCON/C(N)=N/C(N)=N/C(C)C)cc1.Cl,92,117,265,
,,Cc1cc(C)c(C)c(OCCCON/C(N)=N/C(N)=N/C(C)C)c1.Cl,< 128,> 128,,
,,CC(C)/N=C(N)/N=C(\N)NOCCCOc1cc(F)cc(F)c1F.Cl,74,107,180,
,,CC(C)/N=C(N)/N=C(\N)NOCCCOc1cc(F)c(F)cc1F.Cl,18,71,128,
,,CC(C)/N=C(N)/N=C(\N)NOCCCOc1ccc2ccccc2c1.Cl,< 128,< 128,,
,,Cc1ccc(OCCCON/C(N)=N/C(N)=N/C(C)C)cc1C.Cl,> 128,> 128,,
,,Cc1cc(OCCCON/C(N)=N/C(N)=N/C(C)C)ccc1C(C)C.Cl,< 128,128,,
,,Cc1ccc(OCCCON/C(N)=N/C(N)=N/C(C)C)c(C)c1.Cl,120,170,235,
2.5,0.0299,CC1(C)N=C(N)N=C(N)N1OCCCOc1cccc(C(F)(F)F)c1.Cl,,,,
0.37,0.0416,Cc1cccc(OCCCON2C(N)=NC(N)=NC2(C)C)c1.Cl,,,,
0.4,,CC1(C)N=C(N)N=C(N)N1OCCCOc1ccc(Br)cc1.Cl,,,,
0.63,,CC1(C)N=C(N)N=C(N)N1OCCCOc1ccc(F)cc1.Cl,,,,
1.25,0.0222,CC1(C)N=C(N)N=C(N)N1OCCCSc1ccc(F)cc1.Cl,,,,
0.32,0.0342,COc1ccc(OCCCON2C(N)=NC(N)=NC2(C)C)cc1.Cl,,,,
0.63,0.0301,CC1(C)N=C(N)N=C(N)N1OCCCOc1cc(F)cc(F)c1F.Cl,,,,
0.94,0.032,CC1(C)N=C(N)N=C(N)N1OCCCOc1cc(F)c(F)cc1F.Cl,,,,
11.7,0.0719,Cc1cc(OCCCON2C(N)=NC(N)=NC2(C)C)ccc1C(C)C.Cl,,,,
1.25,0.211,COc1cc(OCCCON2C(N)=NC(N)=NC2(C)C)cc(OC)c1OC.Cl,,,,
,,CCc1ccc(OCCCO/N=C(N)/N=C(\N)NC(C)C)cc1.Cl,96,158,505,
0.32,0.0299,CC1(C)N=C(N)N=C(N)N1OCCCOc1ccc([N+](=O)[O-])cc1.Cl,,,,
,,CC(C)/N=C(N)/N=C(\N)NOCCCOc1cccc(C(F)(F)F)c1.Cl,27,73,140,
,,Cc1cccc(OCCCON/C(N)=N/C(N)=N/C(C)C)c1.Cl,> 128,> 128,,
,,COc1ccc(OCCCO/N=C(N)/N=C(\N)NC(C)C)cc1.Cl,> 128,> 128,,
,,Cc1ccc(OCCCON/C(N)=N/C(N)=N/C(C)C)cc1.Cl,113,265,445,
,,CC(C)/N=C(N)/N=C(\N)NOCCCOc1ccc(C(C)(C)C)cc1.Cl,> 128,460,1480,

IC90 (Plasmodium falciparum [4]) [ng/mL],IC50 (Plasmodium falciparum [5]) [ng/mL],Structure (SMILES),ED90 [1] [mg/kg],ED (Mus musculus [2]) [mg/kg],Dose (Mus musculus [3]) [mg/kg],also measured
,,CC(C)/N=C(N)/N=C(\N)NOCCCOc1ccc(F)cc1F.Cl,> 128,> 128,,
,,CC(C)/N=C(N)/N=C(\N)NOCCCOc1ccc(F)c(F)c1.Cl,< 16,27,77,
,,CC(C)/N=C(N)/N=C(\N)NOCCCOc1ccccc1.Cl,124,165,540,
1.56,0.0333,CC1(C)N=C(N)N=C(N)N1OCCCOc1ccc2ccccc2c1.Cl,,,,
0.38,0.0332,CC1(C)N=C(N)N=C(N)N1OCCCOc1ccc(F)c(F)c1.Cl,,,,
0.42,0.0285,CC1(C)N=C(N)N=C(N)N1OCCCOc1ccc(F)cc1F.Cl,,,,
40,0.184,CC1(C)N=C(N)N=C(N)N1OCCc1cccc(C(F)(F)F)c1.Cl,,,,
,,CC(C)/N=C(N)/N=C(\N)NOCc1ccc(Cl)c(Cl)c1,< 8,22,32,
,,N=C(NOCCCOc1cc(Cl)c(Cl)cc1Cl)NC(=N)NC1CCCCC1,> 256,275,470,
,,CC(C)/N=C(N)/N=C(\N)NOCCCSc1cc(Cl)ccc1Cl,< 128,> 128,,
2.08,0.0288,CC1(C)N=C(N)N=C(N)N1OCCCSc1ccc(Cl)cc1,,,,
,,CC(C)/N=C(N)/N=C(\N)NOCCCOc1ccc(F)cc1,< 16,30,90,
,,CC(C)/N=C(N)/N=C(\N)NOCCCOc1ccc(Br)cc1,< 32,64,135,
,,CC(C)/N=C(N)/N=C(\N)NOCCCSc1ccc(Cl)cc1,73,112,182,
,,CC(C)/N=C(N)/N=C(\N)NOCCCOc1ccc(Cl)cc1Cl,17,28,64,
,,CC(C)NC(=N)NC(=N)NOCCCOc1ccc(Cl)cc1,< 16,26,79,
,,CC(C)NC(=N)NC(=N)NOCCCOc1cc(Cl)c(Cl)cc1Cl,< 16,30,76,
40,0.278,CC1(C)N=C(N)N=C(N)N1OCCOc1cc(Cl)c(Cl)cc1Cl,,,,
2.08,0.0254,CC1(C)N=C(N)N=C(N)N1OCCCSc1cc(Cl)ccc1Cl,,,,
> 640,> 0.5,CCCCCCCCCC1N=C(N)N=C(N)N1OCCCOc1cc(Cl)c(Cl)cc1Cl (centres undefined),,,,
1.43,0.047,CC1(C)N=C(N)N=C(N)N1OCCCOc1cc(Cl)c(Cl)cc1Cl,,,,
0.63,,CC1(C)N=C(N)N=C(N)N1OCCCOc1ccc(Cl)cc1,,,,
1.67,0.0379,CC1(C)NC(N)=NC(=N)N1OCCCOc1ccc(Cl)cc1Cl,,,,
66.7,0.113,N=C1N=C(N)NC2(CCCCC2)N1OCCCOc1cc(Cl)c(Cl)cc1Cl,,,,
,,CC(C)NC(=N)NC(=N)NOCCCOc1ccc(Cl)c(Cl)c1,< 16,16,33,
,,CCN(CC)CCCC(C)Nc1ccnc2cc(Cl)ccc12 (centres undefined) [CHLOROQUINE],,,,Complete survival dose (Mus musculus [6]): 256 mg/kg; ED90 (Mus musculus [7]): 3 mg/kg
152,> 0.5,CC1(C)N=C(N)N=C(N)N1c1ccc(Cl)cc1 [CYCLOGUANIL],,,,

Structure (SMILES),IC90 (Plasmodium falciparum [4]) [ng/mL],IC50 (Plasmodium falciparum [5]) [ng/mL],ED90 [1] [mg/kg],ED (Mus musculus [2]) [mg/kg],Dose (Mus musculus [3]) [mg/kg],also measured
CCc1nc(N)nc(N)c1-c1ccc(Cl)cc1 [PYRIMETHAMINE],1740,,,,,Complete survival dose (Mus musculus [6]): 400 mg/kg; ED90 (Mus musculus [7]): 1.2 mg/kg

# — ChEMBL document CHEMBL1134684, “Phenoxypropoxybiguanides, prodrugs of DHFR-inhibiting diaminotriazine antimalarials” (J Med Chem, 2001)
